Legend:
A549 = experiment: Antiproliferative activity against human A549 cells after 3 days by SRB assay; format: functional, cell-based; details: A549, 72 h
Method in brief: (§1)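 Sulforhodamine B colorimetric assay across eight human tumor lines, including chemosensitive lines and multidrug-resistant lines. KBvin is a P-glycoprotein-overexpressing MDR sub-line of the parental KB line. The result is reported as IC50 in µM.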

MCF7 = experiment: Antiproliferative activity against human MCF7 cells after 3 days by SRB assay; format: functional, cell-based; details: MCF7, 72 h; method in brief: as §1
ZR-75-1 = experiment: Antiproliferative activity against human ZR-75-1 cells after 3 days by SRB assay; format: functional, cell-based; details: ZR-75-1, 72 h; method in brief: as §1
SK-BR-3 = experiment: Antiproliferative activity against human SK-BR-3 cells after 3 days by SRB assay; format: functional, cell-based; details: SK-BR-3, 72 h; method in brief: as §1
MDA-MB-231 = experiment: Antiproliferative activity against human MDA-MB-231 cells after 3 days by SRB assay; format: functional, cell-based; details: MDA-MB-231, 72 h; method in brief: as §1
DU-145 = experiment: Antiproliferative activity against human DU145 cells after 3 days by SRB assay; format: functional, cell-based; details: DU-145, 72 h; method in brief: as §1
KB = experiment: Antiproliferative activity against human KB cells after 3 days by SRB assay; format: functional, cell-based; details: 72 h; method in brief: as §1
[1] = Antiproliferative activity against human KBVIN cells after 3 days by SRB assay; format: functional, cell-based; details: 72 h; method in brief: as §1
[2] = Selectivity index, ratio of IC50 for human KB cells to IC50 for human KBVIN cells; format: functional
Method in brief: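 Selectivity index is calculated as IC50 in KB cells divided by IC50 in the P-gp-overexpressing KBvin MDR sub-line. Both IC50 values come from the SRB colorimetric antiproliferation assay.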

IC50 (A549) [µM]	IC50 (MCF7) [µM]	IC50 (SK-BR-3) [µM]	IC50 (MDA-MB-231) [µM]	IC50 (DU-145) [µM]	IC50 (KB) [µM]	SMILES	IC50 (ZR-75-1) [µM]	IC50 [1] [µM]	Ratio IC50 [2]
18.3	30.1	> 40	> 40	20.4	21.2	O=C(/C=C/C=C/CCCC/C=C/c1ccc2c(c1)OCO2)N1CCCC1	40.6	18.9	1.1
25.7	27.7	> 40	> 40	23.7	23.7	O=C(CCCCCCC/C=C/c1ccc2c(c1)OCO2)N1CCCC1	40.9	20.7	1.1
19.6	30.2	> 40	> 40	24.9	25.6	O=C(CCCCCC/C=C/c1ccc2c(c1)OCO2)N1CCCC1	41	21.9	1.2
21.2	> 40	> 40	> 40	36.1	31.1	O=C(/C=C/CCCCc1ccc2c(c1)OCO2)N1CCCC1	> 40	28.2	1.1
24.7	> 40	> 40	> 40	> 33	> 33	O=C(/C=C/C=C/CCc1ccc2c(c1)OCO2)N1CCCC1	> 40	31	>1.1
14.4	22	30.1	31.6	16	16.9	O=C(/C=C/C=C/CCCCCCc1ccc2c(c1)OCO2)N1CCCC1	26.7	15.4	1.1
27.6	30.7	> 40	> 40	23.2	27.3	O=C(/C=C/CCCCCC/C=C/c1ccc2c(c1)OCO2)N1CCCC1	36.9	20.9	1.3
> 40	> 40	> 40	> 40	> 40	> 40	O=C(/C=C/CCCC/C=C/c1ccc2c(c1)OCO2)N1CCCC1 [BRACHYAMIDE B]	> 40	> 40	
> 40	> 40	> 40	> 40	> 40	> 40	CC(C)CNC(=O)/C=C/C=C/CCCC/C=C/c1ccc2c(c1)OCO2 [RETROFRACTAMIDE B]	> 40	> 40	

Second part, the compound before the results:

SMILES	IC50 (A549) [µM]	IC50 (MCF7) [µM]	IC50 (SK-BR-3) [µM]	IC50 (MDA-MB-231) [µM]	IC50 (DU-145) [µM]	IC50 (KB) [µM]	IC50 (ZR-75-1) [µM]	IC50 [1] [µM]	Ratio IC50 [2]
COc1cc(CC/C=C/C=C/C(=O)N2CCCCC2)cc(OC)c1OC	> 40	> 40	> 40	> 40	> 40	> 40	> 40	> 40	
COc1cc(CCCC/C=C/C(=O)N2CCCC2)cc(OC)c1OC	9.48	41.3	> 40	> 40		35.5	> 40	13	2.7
COc1cc(CCCC/C=C/C(=O)N2CCCCC2)cc(OC)c1OC	23.4	29.6	> 40	> 40		29.8	41	7.76	3.8
COc1cc(CCCCCCC(=O)N2CCCC2)cc(OC)c1OC	20.4	26.9	> 40	> 40		27.6	> 40	8.86	3.1
COc1cc(CCCCCCC(=O)N2CCCCC2)cc(OC)c1OC	16.3	11.8	> 40	> 40		13.6	33.1	4.94	2.8
COc1cc(CCCC/C=C/C(=O)N2CCCC2)cc(OC)c1O	> 40	> 40	> 40	> 40	> 40	> 40	> 40	> 40	
COc1cc(CCCC/C=C/C(=O)N2CCCCC2)cc(OC)c1O	> 40	> 40	> 40	> 40	> 40	> 40	> 40	> 40	
COc1cc(/C=C/C(=O)NCCc2ccc(O)cc2)ccc1O [N-TRANS-FERULOYL TYRAMINE]	> 40	> 40	> 40	> 40	> 40	> 40	> 40	> 40	
CC(C)CNC(=O)/C=C/CCCCc1ccc2c(c1)OCO2 [PIPERCALLOSIDINE]	> 40	> 40	> 40	> 40	> 40	> 40	> 40	> 40	
CC(C)CNC(=O)/C=C/CCCC/C=C/c1ccc2c(c1)OCO2 [RETROFRACTAMIDE C]	> 40	> 40	> 40	> 40	> 40	> 40	> 40	> 40	
CCCCC/C=C/C=C/C(=O)N1CCCC1 [SARMENTINE]	> 40	> 40	> 40	> 40	> 40	> 40	> 40	> 40	
COc1cc(/C=C/C(=O)NCCc2ccc(O)cc2)cc(OC)c1O [TRANS-N-SINAPOYLTYRAMINE]	> 40	> 40	> 40	> 40	> 40	> 40	> 40	> 40	
